ChEMBL document CHEMBL1135580, “6,7-Dihydro-2-benzothiophen-4(5H)-ones: a novel class of GABA-A alpha5 receptor inverse agonists” (J Med Chem, 2002)

Columns and labels:
[1] = molecular target: T1, GABA-A receptor; alpha-5/beta-3/gamma-2 (Homo sapiens, UniProt P18507+P28472+P31644); test: Displacement of [3H]- Ro 15-1788 binding from human GABA-A receptor alpha-5-beta-3-gamma-2 subunits; assay type: protein-complex assay
T1 sequence (P18507 whole entry): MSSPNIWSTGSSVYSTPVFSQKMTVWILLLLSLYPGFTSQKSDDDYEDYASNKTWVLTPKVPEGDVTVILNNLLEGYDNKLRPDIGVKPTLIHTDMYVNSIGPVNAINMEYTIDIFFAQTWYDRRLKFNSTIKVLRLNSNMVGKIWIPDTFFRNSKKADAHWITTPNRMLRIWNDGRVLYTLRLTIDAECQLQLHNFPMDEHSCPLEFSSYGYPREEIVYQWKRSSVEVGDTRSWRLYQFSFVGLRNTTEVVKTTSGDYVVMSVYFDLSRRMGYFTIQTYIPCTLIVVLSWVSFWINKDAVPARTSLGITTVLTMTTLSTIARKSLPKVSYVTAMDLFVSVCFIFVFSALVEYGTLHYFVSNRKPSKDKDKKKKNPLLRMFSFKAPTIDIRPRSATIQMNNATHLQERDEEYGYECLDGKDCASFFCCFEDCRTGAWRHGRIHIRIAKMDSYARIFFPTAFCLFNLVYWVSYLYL
T1 sequence (P28472 whole entry): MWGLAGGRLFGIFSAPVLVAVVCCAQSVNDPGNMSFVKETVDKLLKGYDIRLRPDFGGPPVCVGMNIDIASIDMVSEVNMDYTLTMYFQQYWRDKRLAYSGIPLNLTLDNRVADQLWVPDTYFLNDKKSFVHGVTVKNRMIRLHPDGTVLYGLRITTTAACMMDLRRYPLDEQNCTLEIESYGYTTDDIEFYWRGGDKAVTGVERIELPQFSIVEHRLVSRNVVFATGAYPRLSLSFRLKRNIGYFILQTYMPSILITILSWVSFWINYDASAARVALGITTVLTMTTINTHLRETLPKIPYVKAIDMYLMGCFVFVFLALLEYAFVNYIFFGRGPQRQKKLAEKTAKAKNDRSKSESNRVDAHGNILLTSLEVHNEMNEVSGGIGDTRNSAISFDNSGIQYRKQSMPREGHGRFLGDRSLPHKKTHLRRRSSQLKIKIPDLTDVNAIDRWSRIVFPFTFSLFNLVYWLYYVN
T1 sequence (P31644 whole entry): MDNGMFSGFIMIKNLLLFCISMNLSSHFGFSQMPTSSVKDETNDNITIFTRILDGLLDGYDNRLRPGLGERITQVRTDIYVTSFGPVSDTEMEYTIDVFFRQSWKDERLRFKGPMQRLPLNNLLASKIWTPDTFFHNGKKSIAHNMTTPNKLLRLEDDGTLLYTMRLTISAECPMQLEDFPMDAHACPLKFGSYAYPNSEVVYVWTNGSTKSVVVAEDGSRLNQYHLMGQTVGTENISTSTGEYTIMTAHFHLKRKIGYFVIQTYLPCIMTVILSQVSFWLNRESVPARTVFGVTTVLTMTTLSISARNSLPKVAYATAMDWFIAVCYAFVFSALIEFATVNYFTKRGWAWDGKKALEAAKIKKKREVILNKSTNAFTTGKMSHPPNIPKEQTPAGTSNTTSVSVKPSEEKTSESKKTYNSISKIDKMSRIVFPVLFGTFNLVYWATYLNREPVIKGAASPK
In short: (§1)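 Radioligand displacement of [³H]Ro15-1788 from recombinant human GABA-A receptor subtypes. Ki values are the geometric mean ± SEM of three independent determinations.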

[2] = molecular target: T2, GABA-A receptor; alpha-3/beta-3/gamma-2 (Homo sapiens, UniProt P18507+P28472+P34903); test: Displacement of [3H]- Ro 15-1788 binding from human GABA-A receptor alpha-3-beta-3-gamma-2 subunits; assay type: protein-complex assay; in short: as §1
T2 sequence (P18507 whole entry): T1 sequence (P18507 whole entry)
T2 sequence (P28472 whole entry): T1 sequence (P28472 whole entry)
T2 sequence (P34903 whole entry): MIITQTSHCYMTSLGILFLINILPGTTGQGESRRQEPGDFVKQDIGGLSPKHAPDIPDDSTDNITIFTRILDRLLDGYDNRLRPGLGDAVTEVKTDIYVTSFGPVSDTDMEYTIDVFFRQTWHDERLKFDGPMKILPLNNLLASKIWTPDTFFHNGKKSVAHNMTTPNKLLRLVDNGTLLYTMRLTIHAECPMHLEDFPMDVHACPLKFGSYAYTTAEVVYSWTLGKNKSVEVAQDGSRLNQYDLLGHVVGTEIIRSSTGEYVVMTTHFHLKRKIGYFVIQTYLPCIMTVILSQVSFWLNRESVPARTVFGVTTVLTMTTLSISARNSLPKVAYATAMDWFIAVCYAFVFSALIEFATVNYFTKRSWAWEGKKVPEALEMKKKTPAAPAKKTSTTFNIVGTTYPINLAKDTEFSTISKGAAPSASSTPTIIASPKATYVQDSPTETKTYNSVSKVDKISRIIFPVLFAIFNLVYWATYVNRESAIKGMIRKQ

[3] = molecular target: T3, GABA-A receptor; alpha-5/beta-3/gamma-2 (Homo sapiens) (UniProt P18507+P28472+P31644); test: Maximum modulation relative to GABA EC20 against human GABA-A receptor alpha-5-beta-3-gamma-2 subunits expressed in mammalian fibroblast L(tk-) cells; assay type: cell-based
In short: (§2)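 Whole-cell patch-clamp recording from mammalian fibroblast L(tk-) cells stably expressing GABA-A αxβ3γ2 (x = 1, 2, 3 or 5). Compound modulation of a submaximal (EC20) GABA current was recorded. Maximum modulation came from individually fitted concentration-response curves, at least five per value, given as mean ± SEM.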

[4] = molecular target: T3, GABA-A receptor; alpha-5/beta-3/gamma-2 (Homo sapiens); test: Percentage modulation of GABA EC20 against human GABA-A receptor alpha-5-beta-3-gamma-2 subunits expressed in Xenopus laevis oocytes; assay type: cell-based; details: Oocyte
[5] = molecular target: T4, GABA-A receptor; alpha-1/beta-3/gamma-2 (Homo sapiens, UniProt P14867+P18507+P28472); test: Displacement of [3H]- Ro 15-1788 binding from human GABA-A receptor alpha-1-beta-3-gamma-2 subunits; assay type: protein-complex assay; in short: as §1
T4 sequence (P14867 whole entry): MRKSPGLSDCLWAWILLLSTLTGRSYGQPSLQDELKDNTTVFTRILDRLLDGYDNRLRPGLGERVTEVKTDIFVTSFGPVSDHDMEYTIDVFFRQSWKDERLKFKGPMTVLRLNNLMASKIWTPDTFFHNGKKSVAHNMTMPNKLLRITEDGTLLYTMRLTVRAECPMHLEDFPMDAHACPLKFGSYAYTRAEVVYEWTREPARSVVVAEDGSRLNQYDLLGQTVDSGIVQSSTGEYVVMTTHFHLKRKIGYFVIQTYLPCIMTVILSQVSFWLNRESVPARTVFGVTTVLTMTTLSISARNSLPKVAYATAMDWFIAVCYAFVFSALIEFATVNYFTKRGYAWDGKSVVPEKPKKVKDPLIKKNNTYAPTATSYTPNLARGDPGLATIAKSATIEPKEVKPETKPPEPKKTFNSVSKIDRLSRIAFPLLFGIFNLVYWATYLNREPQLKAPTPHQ
T4 sequence (P18507 whole entry): T1 sequence (P18507 whole entry)
T4 sequence (P28472 whole entry): T1 sequence (P28472 whole entry)

[6] = molecular target: GABA-A receptor; alpha-3/beta-3/gamma-2 (Homo sapiens) (UniProt P18507+P28472+P34903); test: Maximum modulation relative to GABA EC20 against human GABA-A receptor alpha-3-beta-3-gamma-2 subunits expressed in mammalian fibroblast L(tk-) cells; assay type: cell-based; in short: as §2
[7] = molecular target: GABA-A receptor; alpha-2/beta-3/gamma-2 (Homo sapiens) (UniProt P18507+P28472+P47869); test: Maximum modulation relative to GABA EC20 against human GABA-A receptor alpha-2-beta-3-gamma-2 subunits expressed in mammalian fibroblast L(tk-) cells; assay type: cell-based; in short: as §2
[8] = molecular target: GABA-A receptor; alpha-1/beta-3/gamma-2 (Homo sapiens) (UniProt P14867+P18507+P28472); test: Maximum modulation relative to GABA EC20 against human GABA-A receptor alpha-1-beta-3-gamma-2 subunits expressed in mammalian fibroblast L(tk-) cells; assay type: cell-based; in short: as §2
[9] = molecular target: T5, GABA-A receptor; alpha-2/beta-3/gamma-2 (Homo sapiens, UniProt P18507+P28472+P47869); test: Displacement of [3H]- Ro 15-1788 binding from human GABA-A receptor alpha-2-beta-3-gamma-2 subunits; assay type: protein-complex assay; in short: as §1
T5 sequence (P18507 whole entry): T1 sequence (P18507 whole entry)
T5 sequence (P28472 whole entry): T1 sequence (P28472 whole entry)
T5 sequence (P47869 whole entry): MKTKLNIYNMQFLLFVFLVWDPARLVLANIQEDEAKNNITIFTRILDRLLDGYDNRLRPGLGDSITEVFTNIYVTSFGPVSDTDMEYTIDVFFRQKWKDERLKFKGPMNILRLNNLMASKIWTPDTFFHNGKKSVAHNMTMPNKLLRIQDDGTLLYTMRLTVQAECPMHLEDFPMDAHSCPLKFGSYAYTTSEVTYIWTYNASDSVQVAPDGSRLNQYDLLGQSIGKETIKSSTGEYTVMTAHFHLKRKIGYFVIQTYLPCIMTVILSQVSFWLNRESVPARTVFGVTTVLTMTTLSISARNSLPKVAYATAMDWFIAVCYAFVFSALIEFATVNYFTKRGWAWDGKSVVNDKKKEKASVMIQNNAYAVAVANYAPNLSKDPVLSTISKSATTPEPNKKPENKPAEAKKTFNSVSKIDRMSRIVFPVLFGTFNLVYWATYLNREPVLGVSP

[10] = molecular target: T6, Gamma-aminobutyric acid receptor subunit alpha-5 (Homo sapiens) (UniProt P31644); test: Selectivity for GABA-A receptor alpha-5 subunit binding over alpha-1,2,3 when co-expressed with beta-3 and gamma-2
T6 sequence (whole entry): T1 sequence (P31644 whole entry)
In short: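 Ratio of binding affinity for α5 over α1, α2 and α3. Each affinity comes from [³H]Ro15-1788 displacement at recombinant human receptors, with Ki as the geometric mean of three independent determinations.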

CCc1c(C(=O)OC)ncc2[nH]c3cc(OC)c(OC)cc3c12
Ki [1]: 2.2 nM | Ki [2]: 7.5 nM | Efficacy [3]: -57% | Efficacy [4]: -34% | Ki [5]: 10 nM | Efficacy [6]: -62% | Efficacy [7]: -53% | Efficacy [8]: -71% | Ki [9]: 13 nM | Selectivity [10]: 3

CC(C)Sc1sc(-c2cc[nH]n2)c2c1C(=O)CC(C)(C)C2
Ki [1]: 2 nM | Ki [2]: 7 nM | Ki [5]: 5 nM | Ki [9]: 12 nM | Selectivity [10]: 6

CSc1sc(-c2nccs2)c2c1C(=O)CC(C)(C)C2
Ki [1]: 2.2 nM | Ki [2]: 47 nM | Efficacy [4]: -24% | Ki [5]: 61 nM | Ki [9]: 44 nM | Selectivity [10]: 28

CC1(C)CC(=O)c2c(SCCO)sc(-c3ccccn3)c2C1
Ki [1]: 0.5 nM | Ki [2]: 10 nM | Efficacy [4]: -39% | Ki [5]: 3.6 nM | Ki [9]: 5.2 nM | Selectivity [10]: 20

CC1(C)CC(=O)c2c(SSc3nccs3)sc(-c3cc[nH]n3)c2C1
Ki [1]: 1.4 nM | Ki [2]: 48 nM | Efficacy [4]: -7% | Ki [5]: 4.3 nM | Ki [9]: 19 nM | Selectivity [10]: 3

CC1(C)CC(=O)c2c(SCCO)sc(-c3nccs3)c2C1
Ki [1]: 1.6 nM | Ki [2]: 20 nM | Efficacy [3]: -51% | Efficacy [4]: -38% | Ki [5]: 20 nM | Efficacy [6]: -3% | Efficacy [7]: -1% | Efficacy [8]: -21% | Ki [9]: 16 nM | Selectivity [10]: 13

CCSc1sc(-c2cc[nH]n2)c2c1C(=O)CC(C)(C)C2
Ki [1]: 1.6 nM | Ki [2]: 16 nM | Ki [5]: 12 nM | Ki [9]: 16 nM | Selectivity [10]: 10

CSc1sc(-c2ccccn2)c2c1C(=O)CC(C)(C)C2
Ki [1]: 1.7 nM | Ki [2]: 25 nM | Efficacy [4]: -31% | Ki [5]: 45 nM | Ki [9]: 26 nM | Selectivity [10]: 26

CSc1sc(-c2cc[nH]n2)c2c1C(=O)CC(C)(C)C2
Ki [1]: 5.2 nM | Ki [2]: 21 nM | Efficacy [4]: -3% | Ki [5]: 66 nM | Ki [9]: 56 nM | Selectivity [10]: 13

CC1(C)CC(=O)c2c(SCCO)sc(-c3cc[nH]n3)c2C1
Ki [1]: 2.9 nM | Ki [2]: 24 nM | Ki [5]: 31 nM | Ki [9]: 21 nM | Selectivity [10]: 11

CSc1sc(-c2ccncc2)c2c1C(=O)CC(C)(C)C2
Ki [1]: 9.1 nM | Ki [2]: 35 nM | Efficacy [4]: -20% | Ki [5]: 172 nM | Ki [9]: 43 nM | Selectivity [10]: 19

CSc1sc(-c2cccnc2)c2c1C(=O)CC(C)(C)C2
Ki [1]: 5.8 nM | Ki [2]: 33 nM | Efficacy [4]: -40% | Ki [5]: 165 nM | Ki [9]: 31 nM | Selectivity [10]: 28
